The source of these data is ChEMBL document CHEMBL3091364, “Benzyloxybenzylammonium chlorides: Simple amine salts that display anticonvulsant activity” (Bioorg Med Chem, 2013).

The target in series [1] is Sodium-dependent noradrenaline transporter (Homo sapiens) (UniProt P23975). In words: Inhibition of NET (unknown origin) at 10 uM relative to control.
Series [2] addresses Muscarinic acetylcholine receptor M3 (Homo sapiens) (UniProt P20309). In words: Inhibition of muscarinergic M3 receptor (unknown origin) at 10 uM relative to control.
Series [3] concerns the target T1, Muscarinic acetylcholine receptor M1 (Homo sapiens) (UniProt P11229).
T1 sequence (whole entry): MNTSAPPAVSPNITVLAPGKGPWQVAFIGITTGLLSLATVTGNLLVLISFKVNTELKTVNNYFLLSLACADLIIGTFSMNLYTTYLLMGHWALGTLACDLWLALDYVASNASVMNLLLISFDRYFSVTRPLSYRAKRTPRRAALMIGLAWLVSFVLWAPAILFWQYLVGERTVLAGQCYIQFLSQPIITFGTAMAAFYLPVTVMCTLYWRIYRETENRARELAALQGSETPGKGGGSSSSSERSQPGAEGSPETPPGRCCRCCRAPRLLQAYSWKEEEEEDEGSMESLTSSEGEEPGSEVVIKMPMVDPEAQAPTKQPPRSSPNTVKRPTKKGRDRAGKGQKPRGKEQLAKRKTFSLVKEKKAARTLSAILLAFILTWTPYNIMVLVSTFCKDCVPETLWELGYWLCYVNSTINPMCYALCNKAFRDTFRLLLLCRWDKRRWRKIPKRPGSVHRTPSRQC
In words: Inhibition of muscarinergic M1 receptor (unknown origin) at 10 uM relative to control.

Series [4] has as its target D(3) dopamine receptor (Homo sapiens) (UniProt P35462). In words: Inhibition of dopaminergic D3 receptor (unknown origin) at 10 uM relative to control.
The target of series [5] is D(2) dopamine receptor (Homo sapiens) (UniProt P14416). In words: Inhibition of dopaminergic D2 receptor (unknown origin) at 10 uM relative to control.
D(2) dopamine receptor (Homo sapiens), sequence (P14416 whole entry): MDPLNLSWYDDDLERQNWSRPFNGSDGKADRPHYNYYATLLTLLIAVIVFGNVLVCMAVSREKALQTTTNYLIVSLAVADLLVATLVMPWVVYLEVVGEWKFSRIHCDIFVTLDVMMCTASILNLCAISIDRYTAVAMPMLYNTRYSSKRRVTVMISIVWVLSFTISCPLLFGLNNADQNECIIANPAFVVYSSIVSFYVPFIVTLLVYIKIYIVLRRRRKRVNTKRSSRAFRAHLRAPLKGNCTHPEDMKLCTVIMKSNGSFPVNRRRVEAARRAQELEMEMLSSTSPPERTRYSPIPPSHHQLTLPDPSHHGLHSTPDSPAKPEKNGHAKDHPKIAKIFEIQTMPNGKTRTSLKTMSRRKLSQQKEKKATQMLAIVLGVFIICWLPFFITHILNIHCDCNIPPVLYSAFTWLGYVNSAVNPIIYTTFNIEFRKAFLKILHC
Series [6] addresses Beta-3 adrenergic receptor (Homo sapiens) (UniProt P13945). In words: Inhibition of adrenergic beta-3 receptor (unknown origin) at 10 uM relative to control.
For series [7], the target named is Beta-2 adrenergic receptor (Homo sapiens) (UniProt P07550). The series can be described thus: Inhibition of adrenergic beta-2 receptor (unknown origin) at 10 uM relative to control.
Beta-2 adrenergic receptor (Homo sapiens), sequence (P07550 whole entry, looked up): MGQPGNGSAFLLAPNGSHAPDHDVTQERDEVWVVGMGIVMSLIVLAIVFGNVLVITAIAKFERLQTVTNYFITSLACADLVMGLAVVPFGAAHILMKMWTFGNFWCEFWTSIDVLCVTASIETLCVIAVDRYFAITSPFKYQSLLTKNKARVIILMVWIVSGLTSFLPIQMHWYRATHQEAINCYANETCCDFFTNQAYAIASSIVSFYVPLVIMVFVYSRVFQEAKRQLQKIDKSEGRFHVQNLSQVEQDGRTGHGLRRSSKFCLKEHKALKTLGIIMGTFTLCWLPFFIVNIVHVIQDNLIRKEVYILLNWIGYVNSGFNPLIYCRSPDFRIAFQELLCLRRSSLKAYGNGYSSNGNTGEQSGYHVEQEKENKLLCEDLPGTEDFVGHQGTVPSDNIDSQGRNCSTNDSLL
In series [8] the target is T2, Alpha-2A adrenergic receptor (Homo sapiens) (UniProt P08913).
T2 sequence (whole entry): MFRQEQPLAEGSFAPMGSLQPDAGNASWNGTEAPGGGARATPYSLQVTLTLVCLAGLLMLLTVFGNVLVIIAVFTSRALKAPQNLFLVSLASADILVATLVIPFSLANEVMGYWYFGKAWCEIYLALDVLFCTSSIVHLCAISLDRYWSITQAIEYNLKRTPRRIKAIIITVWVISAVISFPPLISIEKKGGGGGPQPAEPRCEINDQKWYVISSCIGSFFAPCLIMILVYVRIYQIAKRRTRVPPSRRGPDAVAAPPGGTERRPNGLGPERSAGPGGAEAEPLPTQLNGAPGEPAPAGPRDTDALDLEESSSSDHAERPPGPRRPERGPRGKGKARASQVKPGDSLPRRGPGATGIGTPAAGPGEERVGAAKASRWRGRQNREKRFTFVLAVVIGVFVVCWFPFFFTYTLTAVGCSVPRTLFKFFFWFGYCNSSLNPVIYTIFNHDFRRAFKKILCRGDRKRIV
The series can be described thus: Inhibition of adrenergic alpha-2A receptor (unknown origin) at 10 uM relative to control.

In series [9] the target is 5-hydroxytryptamine receptor 7 (Homo sapiens) (UniProt P34969). In words: Inhibition of 5-HT7 receptor (unknown origin) at 10 uM relative to control.
5-hydroxytryptamine receptor 7 (Homo sapiens), sequence (P34969 whole entry): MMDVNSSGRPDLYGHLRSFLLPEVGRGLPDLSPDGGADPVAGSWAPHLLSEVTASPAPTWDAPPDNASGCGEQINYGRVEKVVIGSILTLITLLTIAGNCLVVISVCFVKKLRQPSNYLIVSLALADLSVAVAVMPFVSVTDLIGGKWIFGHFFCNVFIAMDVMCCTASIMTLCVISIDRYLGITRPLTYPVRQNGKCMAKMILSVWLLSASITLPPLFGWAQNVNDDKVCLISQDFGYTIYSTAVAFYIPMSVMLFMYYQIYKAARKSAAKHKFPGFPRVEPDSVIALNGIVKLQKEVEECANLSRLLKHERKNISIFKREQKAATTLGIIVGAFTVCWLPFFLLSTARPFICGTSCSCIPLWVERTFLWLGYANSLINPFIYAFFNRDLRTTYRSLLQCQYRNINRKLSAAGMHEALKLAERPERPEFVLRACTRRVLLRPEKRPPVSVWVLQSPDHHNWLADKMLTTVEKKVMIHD
In series [10] the target is T3, 5-hydroxytryptamine receptor 1A (Homo sapiens) (UniProt P08908).
T3 sequence (whole entry): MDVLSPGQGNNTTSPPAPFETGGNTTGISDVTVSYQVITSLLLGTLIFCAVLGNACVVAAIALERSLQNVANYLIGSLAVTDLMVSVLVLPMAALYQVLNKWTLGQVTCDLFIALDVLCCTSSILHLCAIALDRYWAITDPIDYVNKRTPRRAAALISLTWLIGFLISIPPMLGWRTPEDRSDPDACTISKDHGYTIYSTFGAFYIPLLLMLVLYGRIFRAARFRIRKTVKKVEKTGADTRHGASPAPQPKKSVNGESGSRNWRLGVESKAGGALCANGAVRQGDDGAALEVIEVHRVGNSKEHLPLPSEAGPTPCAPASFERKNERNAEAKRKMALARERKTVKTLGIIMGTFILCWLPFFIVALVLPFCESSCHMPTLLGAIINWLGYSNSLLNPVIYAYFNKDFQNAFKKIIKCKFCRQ
In words: Inhibition of 5-HT1A receptor (unknown origin) at 10 uM relative to control.

A short description of series [11]: Toxicity in ip dosed albino CF-1 mouse assessed as neurological impairment measured at 0.25 to 4 hrs by rotorod test. The following applies: in vivo. Format: organism-based. Summed up: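 Male albino Carworth Farms No. 1 mice dosed intraperitoneally under the NINDS Anticonvulsant Screening Program; neurological impairment scored by rotorod test. Qualitative screens used preset doses (e.g., 30, 100 mg/kg); where activity was sufficient, dose–response curves were run at time of peak effect to give TD50 in mg/kg with 95% confidence intervals.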

Series [12] concerns Mus musculus. The series can be described thus: Anticonvulsant activity in ip dosed albino CF-1 mouse assessed as protection against 6 Hz psychomotor seizure measured at 0.25 to 4 hrs. The series is classed as functional. As to conditions: albino CF-1, ip. Summed up:
(§1)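 Screened under the NINDS ASP in male albino Carworth Farms No. 1 mice (ip) or male albino Sprague-Dawley rats (ip or po), using MES, 6 Hz (32 mA) and subcutaneous pentylenetetrazol seizure tests. Initial qualitative tests used preset doses (e.g., 30, 50, 100 mg/kg). ED50 values with 95% confidence intervals came from dose–response data collected at the time of peak effect.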

In series [13] the test system is Mus musculus. In words: Anticonvulsant activity in ip dosed albino CF-1 mouse assessed as protection against 6 Hz psychomotor seizure measured at 2 hrs. Format: functional. The following applies: albino CF-1, ip. Summed up: as §1
The subject of series [14] is Mus musculus. In words: Anticonvulsant activity in ip dosed albino CF-1 mouse assessed as protection against maximal electroshock-induced seizures measured at 0.25 hrs. Format: functional. The following applies: albino CF-1, ip. Summed up:
as §1

Series [15] addresses T4, Alpha-1A adrenergic receptor (Homo sapiens) (UniProt P35348).
T4 sequence (whole entry): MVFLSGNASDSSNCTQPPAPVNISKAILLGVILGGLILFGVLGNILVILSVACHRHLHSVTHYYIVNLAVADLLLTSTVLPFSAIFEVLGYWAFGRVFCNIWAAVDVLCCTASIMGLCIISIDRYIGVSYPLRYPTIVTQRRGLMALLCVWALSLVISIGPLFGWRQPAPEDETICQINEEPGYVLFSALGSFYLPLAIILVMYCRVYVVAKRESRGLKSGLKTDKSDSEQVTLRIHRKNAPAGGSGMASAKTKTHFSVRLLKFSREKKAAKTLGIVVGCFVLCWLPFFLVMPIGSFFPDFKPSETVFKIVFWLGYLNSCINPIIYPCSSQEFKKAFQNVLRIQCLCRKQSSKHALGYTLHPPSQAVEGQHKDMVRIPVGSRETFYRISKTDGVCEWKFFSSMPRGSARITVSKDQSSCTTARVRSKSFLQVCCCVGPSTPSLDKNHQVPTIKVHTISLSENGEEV
In words: Inhibition of adrenergic alpha-1A receptor (unknown origin) at 10 uM relative to control.

Sodium-dependent noradrenaline transporter (Homo sapiens), sequence (P23975 whole entry): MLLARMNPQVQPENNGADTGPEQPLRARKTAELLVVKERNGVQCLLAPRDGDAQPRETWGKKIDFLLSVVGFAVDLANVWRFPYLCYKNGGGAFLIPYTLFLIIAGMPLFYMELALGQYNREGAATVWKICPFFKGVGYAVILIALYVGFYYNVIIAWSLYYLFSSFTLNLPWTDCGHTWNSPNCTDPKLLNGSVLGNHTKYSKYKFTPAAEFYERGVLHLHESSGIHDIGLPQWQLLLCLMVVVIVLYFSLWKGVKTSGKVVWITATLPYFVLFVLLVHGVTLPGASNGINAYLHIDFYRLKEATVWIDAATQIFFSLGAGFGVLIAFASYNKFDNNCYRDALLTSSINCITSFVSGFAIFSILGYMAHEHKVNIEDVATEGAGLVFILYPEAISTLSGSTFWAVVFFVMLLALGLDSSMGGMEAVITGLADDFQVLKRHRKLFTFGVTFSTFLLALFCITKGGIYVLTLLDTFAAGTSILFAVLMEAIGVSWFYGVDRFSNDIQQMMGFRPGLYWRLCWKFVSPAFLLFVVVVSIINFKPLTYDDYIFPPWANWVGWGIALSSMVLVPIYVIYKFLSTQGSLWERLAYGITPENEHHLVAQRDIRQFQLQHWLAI
Beta-3 adrenergic receptor (Homo sapiens), sequence (P13945 whole entry, looked up): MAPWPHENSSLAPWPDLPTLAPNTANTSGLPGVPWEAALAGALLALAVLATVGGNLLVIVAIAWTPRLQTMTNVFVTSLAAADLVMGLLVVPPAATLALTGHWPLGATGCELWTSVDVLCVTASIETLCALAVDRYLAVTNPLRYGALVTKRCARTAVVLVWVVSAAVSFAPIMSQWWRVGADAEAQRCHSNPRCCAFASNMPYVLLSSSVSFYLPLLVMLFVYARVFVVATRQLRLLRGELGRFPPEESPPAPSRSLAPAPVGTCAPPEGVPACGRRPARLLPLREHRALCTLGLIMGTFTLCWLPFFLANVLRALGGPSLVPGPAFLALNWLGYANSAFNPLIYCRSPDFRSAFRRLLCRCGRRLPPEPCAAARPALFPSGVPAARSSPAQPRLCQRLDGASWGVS
D(3) dopamine receptor (Homo sapiens), sequence (P35462 whole entry): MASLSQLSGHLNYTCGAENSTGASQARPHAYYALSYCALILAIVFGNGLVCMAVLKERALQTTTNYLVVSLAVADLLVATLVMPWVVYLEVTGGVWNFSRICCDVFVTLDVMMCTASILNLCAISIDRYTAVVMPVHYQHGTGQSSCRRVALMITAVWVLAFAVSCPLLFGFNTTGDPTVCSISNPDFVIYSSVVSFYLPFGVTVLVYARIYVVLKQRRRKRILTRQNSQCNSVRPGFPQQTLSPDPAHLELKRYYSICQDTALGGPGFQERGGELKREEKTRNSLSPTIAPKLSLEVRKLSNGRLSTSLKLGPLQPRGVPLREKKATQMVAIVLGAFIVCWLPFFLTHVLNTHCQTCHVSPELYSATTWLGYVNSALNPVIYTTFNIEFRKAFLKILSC
Muscarinic acetylcholine receptor M3 (Homo sapiens), sequence (P20309 whole entry, looked up): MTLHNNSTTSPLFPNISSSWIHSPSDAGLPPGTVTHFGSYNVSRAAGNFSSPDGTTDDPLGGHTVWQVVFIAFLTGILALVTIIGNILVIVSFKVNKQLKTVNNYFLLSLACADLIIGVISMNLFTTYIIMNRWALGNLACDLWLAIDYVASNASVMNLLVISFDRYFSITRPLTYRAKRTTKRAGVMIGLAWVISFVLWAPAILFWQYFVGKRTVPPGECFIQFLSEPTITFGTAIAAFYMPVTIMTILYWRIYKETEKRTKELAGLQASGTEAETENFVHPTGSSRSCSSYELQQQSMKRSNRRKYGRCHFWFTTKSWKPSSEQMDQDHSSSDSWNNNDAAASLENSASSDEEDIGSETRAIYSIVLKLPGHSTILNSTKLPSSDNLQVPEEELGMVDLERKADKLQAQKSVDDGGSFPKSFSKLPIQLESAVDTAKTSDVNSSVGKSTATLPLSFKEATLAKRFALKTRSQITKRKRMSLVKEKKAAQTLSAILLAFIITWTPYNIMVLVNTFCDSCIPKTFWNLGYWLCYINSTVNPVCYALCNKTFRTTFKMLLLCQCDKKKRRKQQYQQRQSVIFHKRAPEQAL

In the case of `Cl.NCc1ccc(OCc2cccc(F)c2)cc1`, the inhibition is 76.1% in series [1]; -2.1% in [2]; 37.5% in series [3]; 14% in [4]; 3.2% in [5]; 9.3% in [6]. For the same compound, the inhibition in series [7] stood at 9.2%; in series [8] it was 57.2%; in series [9] it was 59.1%; in [10], 50.1%. The TD50 in series [11] was over 100 mg/kg. Moreover, the ED50 in the series on Mus musculus [12] is over 50 mg/kg.

Turning to `Cl.NCc1ccc(OCc2cccc(Cl)c2)cc1`, the inhibition in series [1] is 83.9%; in [2], 11.9%; in series [3], 17.6%; in series [4], 38.1%; in series [6], 16.9%; in series [7] it was -5.7%. Moreover, the results for the inhibition in series [8], in series [9] and in [10] were 74%, -1.9% and 7.5%, respectively. Also, the ED50 in the series with Mus musculus [13] came out at 78 mg/kg; with Mus musculus [14], 54 mg/kg.

Consider `Cl.NCc1ccc(OCc2ccccc2OC(F)(F)F)cc1`, for which the inhibition in series [1] came out at 29.3%; in [2] it was 19.5%; in series [3] it was 67.3%; in series [4], 33.9%; in [5] it was 12.7%; in [6], 26.8%. In addition, the inhibition is 5% in series [7]; 59.2% in [8]; -9.7% in series [15]; 38.7% in series [9]; 10.1% in series [10]. Besides, the figures for the ED50 in the series with Mus musculus [12] and in the series on Mus musculus [14] were under 100 mg/kg and 20 mg/kg, respectively.

In the case of `Cl.NCc1ccc(OCc2ccc(F)cc2)cc1`, the inhibition in series [1] turned out to be 59.9%; in [2] it was 7%; in series [3], 18.6%; in [4], 16.7%; in series [6], 5%; in series [7] it was 2.2%. Besides, the inhibition in series [8] is 55.4%; in series [15], -7.5%; in series [9], 67.7%; in series [10], 36%. In series [11], the TD50 was over 100 mg/kg. Also, the ED50 was over 100 mg/kg with Mus musculus [12] and under 100 mg/kg in the series on Mus musculus [14].

With `Cl.NCc1ccc(OCc2cccc(OC(F)(F)F)c2)cc1`, the inhibition in series [1] was 58.5%; in series [2], -3.5%; in series [4], 33.5%; in series [6], 13.6%; in [7], -8.1%; in series [8] it was 47%. The values for the inhibition in [9] and in series [10] were 43.6% and 50%, respectively.

With `Cl.NCc1ccc(OCc2ccccc2)cc1`, the inhibition came out at 63.6% in series [1]; 1% in series [2]; 28.9% in series [3]; 14.3% in series [4]; 12.4% in series [5]; 11.3% in series [6]. Also, the inhibition in series [7] amounted to 11.8%; in series [8] it was 47.3%; in series [15], 12.8%; in series [9] it was 56.3%; in series [10], 16%.

For `Cl.NCc1ccc(OCc2ccccc2F)cc1`, the inhibition was 61.3% in series [1]; 12.7% in series [2]; 42% in series [3]; 24.1% in [4]; 7.4% in [5]; 10.2% in series [6]. Further, the inhibition in [7] amounted to 17.4%; in series [8], 39%; in [9], 43.5%; in series [10] it was 32.3%.

On to `Cl.NCc1ccc(OCc2ccc(Cl)cc2)cc1`, for which the inhibition is 64.7% in series [1]; 13.7% in series [2]; 18.8% in series [3]; 22.6% in series [4]; -3.4% in [6]; 17.1% in [7]. Moreover, the inhibition in series [8] is 65.9%; in series [15], -9.4%; in series [9], 45.4%; in series [10], 3.7%. The TD50 in series [11] is over 100 mg/kg. In addition, the ED50 in the series on Mus musculus [13] and in the series on Mus musculus [14] was under 100 mg/kg in each case.

On to `Cl.NCc1ccc(OCc2ccc(OC(F)(F)F)cc2)cc1`, for which the inhibition in series [1] is 60.1%; in series [2] it was -6.5%; in [3] it was 26.6%; in series [4], 13.3%; in series [5], 5.3%; in series [6] it was 17.5%. Further, the inhibition in series [7] stood at 9.1%; in [8], 48.2%; in series [9], 29.3%; in [10] it was 22.3%. The TD50 in series [11] is over 100 mg/kg. In the series on Mus musculus [13], the ED50 came out at 30 mg/kg.
